Converted amounts (≈) assume the structure as drawn. “And” between values parts separate entries of the source, which are not always exact repeats. Equal entries are not always repeated. The source made the active and inactive calls. The rule behind the calls is not given here.
Legend:
Rattus norvegicus [1] = assay: Antiinflammatory activity in rat model of carrageenan-induced paw edema assessed as inhibition of hind paw swelling at 15 mg/kg, ip measured after 5 hrs; type: functional, organism-based
[2] = Antioxidant activity assessed as trolox equivalent of ABTS radical scavenging activity measured after 1 hr by UV-vis spectrophotometric method; type: functional
Procedure, shortened: (§1)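 ABTS cation-radical decolorization was read spectrophotometrically as the fall in absorbance after 1 h. Trolox was the reference. TEAC was taken as the ratio of concentration-response slopes, test/Trolox, and IC50 was also derived. Data are mean ± SEM, n = 3.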

Rattus norvegicus [3] = assay: Antiinflammatory activity in rat model of carrageenan-induced paw edema assessed as inhibition of hind paw swelling at 15 mg/kg, ip measured after 3 hrs relative to control; type: functional
Rattus norvegicus [4] = assay: Antiinflammatory activity in rat model of carrageenan-induced paw edema assessed as inhibition of hind paw swelling at 15 mg/kg, ip measured after 1 hr relative to control; type: functional
Rattus norvegicus [5] = assay: Analgesic activity in rat assessed as prolongation of latency period at 15 mg/kg, ip measured after 1 hr by hot-plate test relative to control; type: functional
Procedure, shortened: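 Hot-plate test in rats. Compounds were given by intraperitoneal injection. Latency was read at 1 h and, for some compounds, also at 2 h after dosing. Results are expressed as % prolongation of the latent period versus vehicle-treated control. Significance was given as p-values.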

[6] = Antioxidant activity assessed as AAPH scavenging activity by measuring residual fluorescence at 50 uM measured at 1 min interval for 30 mins by ORAC fluorescein assay relative to control; type: functional
Procedure, shortened: (§2)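 ORAC-FL assay with fluorescein as the probe and AAPH as the peroxyl radical generator. The loss of fluorescence over time was followed, and the result is given as % fluorescence restored at 10 and 50 µM. Each value is the mean of two independent experiments.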

Erythrocyte [7] = assay: Antioxidant activity in human erythrocytes assessed as protection against AAPH-induced hemolysis at 50 uM preincubated for 20 mins followed by AAPH addition and measured after 2 hrs by spectrophotometric method relative to control; type: functional; conditions: time 140 min, 2.333 h
Procedure, shortened: (§3)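 Erythrocyte hemolysis assay with AAPH as the free-radical initiator, testing 50 and 400 µM. Results are expressed as relative protection of membranes against oxidative damage, each the mean of two independent experiments.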

[8] = Antioxidant activity assessed as AAPH scavenging activity by measuring residual fluorescence at 10 uM measured at 1 min interval for 30 mins by ORAC fluorescein assay relative to control; type: functional; procedure, shortened: as §2
Erythrocyte [9] = assay: Antioxidant activity in human erythrocytes assessed as protection against AAPH-induced hemolysis at 400 uM preincubated for 20 mins followed by AAPH addition and measured after 2 hrs by spectrophotometric method relative to control; type: functional; conditions: time 140 min, 2.333 h; procedure, shortened: as §3
[10] = system: Trichophyton interdigitale; assay: Antifungal activity against Trichophyton mentagrophytes var. interdigitale; type: functional
Proteus vulgaris = assay: Antibacterial activity against Proteus vulgaris; type: functional
Staphylococcus aureus [11] = assay: Antibacterial activity against Staphylococcus aureus; type: functional
Staphylococcus aureus [12] = assay: Antibacterial activity against methicillin resistant Staphylococcus aureus; type: functional
Microsporum canis = assay: Antifungal activity against Microsporum canis; type: functional
Trichophyton violaceum = assay: Antifungal activity against Trichophyton violaceum; type: functional
Trichophyton tonsurans = assay: Antifungal activity against Trichophyton tonsurans; type: functional
Nannizzia gypsea = assay: Antifungal activity against Trichophyton gypseum; type: functional
Candida albicans = assay: Antifungal activity against Candida albicans; type: functional
Shigella flexneri = assay: Antibacterial activity against Shigella flexneri; type: functional
Streptococcus pyogenes = assay: Antibacterial activity against Streptococcus pyogenes; type: functional
Escherichia coli = assay: Antibacterial activity against Escherichia coli; type: functional
Klebsiella pneumoniae = assay: Antibacterial activity against Klebsiella pneumoniae; type: functional
Trichophyton rubrum = assay: Antifungal activity against Trichophyton rubrum; type: functional
Neisseria gonorrhoeae = assay: Antibacterial activity against Neisseria gonorrhoeae; type: functional
Epidermophyton floccosum = assay: Antifungal activity against Epidermophyton floccosum; type: functional
Pseudomonas aeruginosa = assay: Antibacterial activity against Pseudomonas aeruginosa; type: functional
Citrobacter braakii = assay: Antibacterial activity against Citrobacter braakii; type: functional
Serratia marcescens = assay: Antibacterial activity against Serratia marcescens; type: functional
HeLa = assay: Cytotoxicity against human HeLa cells; type: functional, cell-based
NHDF = assay: Cytotoxicity against HDF cells; type: cell-based, Homo sapiens
[13] = Antioxidant activity assessed as ABTS radical scavenging activity measured after 1 hr by UV-vis spectrophotometric method; type: functional; procedure, shortened: as §1

Question: For `Cn1nc(C(F)(F)F)c(N)c1-c1ccco1`, which Activity (Rattus norvegicus [1]) is on record?
Answer: Active

Question: What about the Activity [2] of the same compound?
Answer: 0.04 equiv

Question: For `Cc1c(N(C)CS(=O)(=O)O)c(=O)n(-c2ccccc2)n1C` [METAMIZOLE], which inhibition (Rattus norvegicus [3]) is on record?
Answer: inactive

Question: And the inhibition (Rattus norvegicus [4])?
Answer: inactive

Question: And the Activity (Rattus norvegicus [5])?
Answer: 59.8%

Question: With `O=c1c(O)c(-c2ccc(O)c(O)c2)oc2cc(O)cc(O)c12` [QUERCETIN] as the compound, how does the Activity [6] read?
Answer: 90%

Question: What about the “fold change (FC)” value (Erythrocyte [7]) of the same compound?
Answer: 0.023

Question: And the Activity [8]?
Answer: 87.6%

Question: What about the “fold change (FC)” value (Erythrocyte [9]) of the same compound?
Answer: 0.045

Question: For `CS(=O)(=O)c1ccc(-n2nc(C(F)(F)F)c(N=O)c2-c2ccccc2)cc1`, which MIC [10] is on record?
Answer: 200 µg/mL (≈ 506 µM)

Question: And the MIC (Proteus vulgaris)?
Answer: > 250 µg/mL

Question: And the MIC (Staphylococcus aureus [11])?
Answer: > 250 µg/mL

Question: And the MIC (Staphylococcus aureus [12])?
Answer: 31.2 µg/mL (≈ 78.9 µM)

Question: What about the MIC (Microsporum canis) of the same compound?
Answer: 200 µg/mL (≈ 506 µM)

Question: And the MIC (Trichophyton violaceum)?
Answer: > 200 µg/mL

Question: What about the Activity (Rattus norvegicus [1]) of the same compound?
Answer: Active

Question: And the MIC (Trichophyton tonsurans)?
Answer: > 200 µg/mL

Question: What about the MIC (Nannizzia gypsea) of the same compound?
Answer: 200 µg/mL (≈ 506 µM)

Question: What about the MIC (Candida albicans) of the same compound?
Answer: > 200 µg/mL

Question: What about the MIC (Shigella flexneri) of the same compound?
Answer: > 250 µg/mL

Question: And the MIC (Streptococcus pyogenes)?
Answer: > 250 µg/mL

Question: And the MIC (Escherichia coli)?
Answer: > 250 µg/mL

Question: What about the MIC (Klebsiella pneumoniae) of the same compound?
Answer: > 250 µg/mL

Question: And the MIC (Trichophyton rubrum)?
Answer: 200 µg/mL (≈ 506 µM)

Question: And the MIC (Neisseria gonorrhoeae)?
Answer: 62.5 µg/mL (≈ 158 µM)

Question: And the MIC (Epidermophyton floccosum)?
Answer: 200 µg/mL (≈ 506 µM)

Question: What about the MIC (Pseudomonas aeruginosa) of the same compound?
Answer: > 250 µg/mL

Question: And the MIC (Citrobacter braakii)?
Answer: > 250 µg/mL

Question: What about the MIC (Serratia marcescens) of the same compound?
Answer: > 250 µg/mL

Question: For `CS(=O)(=O)c1ccc(-n2nc(C(F)(F)F)c(N)c2-c2ccccc2)cc1.Cl`, which MIC (Proteus vulgaris) is on record?
Answer: > 250 µg/mL

Question: What about the MIC (Staphylococcus aureus [11]) of the same compound?
Answer: > 250 µg/mL

Question: What about the Activity (Rattus norvegicus [1]) of the same compound?
Answer: Active

Question: And the IC50 (HeLa; hela)?
Answer: Not Active

Question: What about the Activity [2] of the same compound?
Answer: inactive

Question: And the MIC (Shigella flexneri)?
Answer: > 250 µg/mL

Question: And the IC50 (NHDF; nhdf)?
Answer: Not Active

Question: And the MIC (Streptococcus pyogenes)?
Answer: > 250 µg/mL

Question: And the MIC (Escherichia coli)?
Answer: > 250 µg/mL

Question: And the MIC (Klebsiella pneumoniae)?
Answer: > 250 µg/mL

Question: And the MIC (Neisseria gonorrhoeae)?
Answer: 250 µg/mL

Question: And the MIC (Pseudomonas aeruginosa)?
Answer: > 250 µg/mL

Question: What about the MIC (Citrobacter braakii) of the same compound?
Answer: > 250 µg/mL

Question: What about the MIC (Serratia marcescens) of the same compound?
Answer: > 250 µg/mL

Question: Which IC50 (HeLa; Homo sapiens, HeLa, read-out: IC50) does the source give for `COc1cccc2c1C(=O)c1c(O)c3c(c(O)c1C2=O)C[C@@](O)(C(=O)CO)C[C@@H]3O[C@H]1C[C@H](N)[C@H](O)[C@H](C)O1` [DOXORUBICIN] here?
Answer: 4.25 µM

Question: And the IC50 (NHDF; Homo sapiens, NHDF, read-out: IC50)?
Answer: 2.72 µM

Question: Which IC50 [13] does the source give for `O=C1O[C@H]([C@@H](O)CO)C(O)=C1O` [ASCORBIC ACID] here?
Answer: 21.6 µM

Question: For `Nc1c(C(F)(F)F)n[nH]c1-c1ccccc1`, which inhibition (Rattus norvegicus [3]) is on record?
Answer: inactive

Question: What about the Activity (Rattus norvegicus [1]) of the same compound?
Answer: Active

Question: And the Activity (HeLa)?
Answer: Dose-dependent effect

Question: And the Activity [2]?
Answer: 0.58 equiv and 1.35 equiv

Question: What about the Activity [6] of the same compound?
Answer: 60.2% and 62.8%

Question: And the Activity [8]?
Answer: 63.1% and 59.7%

Question: For `Cc1ccc(-c2[nH]nc(C(F)(F)F)c2N)cc1`, which Activity (Rattus norvegicus [1]) is on record?
Answer: Active

Question: And the Activity [2]?
Answer: 1.43 equiv

Question: And the IC50 [13]?
Answer: 13.4 µM

Question: Which MIC (Proteus vulgaris) does the source give for `CN[C@@H]1[C@H](O)[C@H](NC)[C@H]2O[C@@]3(O)C(=O)C[C@@H](C)O[C@H]3O[C@@H]2[C@H]1O` [SPECTINOMYCIN] here?
Answer: 1.25 µg/mL (≈ 3.76 µM)

Question: What about the MIC (Staphylococcus aureus [11]) of the same compound?
Answer: 31.2 µg/mL (≈ 93.9 µM)

Question: And the MIC (Shigella flexneri)?
Answer: 7.8 µg/mL (≈ 23.5 µM)

Question: And the MIC (Escherichia coli)?
Answer: 15.6 µg/mL (≈ 46.9 µM)

Question: What about the MIC (Klebsiella pneumoniae) of the same compound?
Answer: 15.6 µg/mL (≈ 46.9 µM)

Question: And the MIC (Neisseria gonorrhoeae)?
Answer: 15.6 µg/mL (≈ 46.9 µM)

Question: What about the MIC (Pseudomonas aeruginosa) of the same compound?
Answer: 2.5 µg/mL (≈ 7.52 µM)

Question: And the MIC (Citrobacter braakii)?
Answer: 31.2 µg/mL (≈ 93.9 µM)

Question: What about the MIC (Serratia marcescens) of the same compound?
Answer: 15.6 µg/mL (≈ 46.9 µM)

Question: Which Activity [2] does the source give for `Cc1c(C)c2c(c(C)c1O)CCC(C)(C(=O)O)O2` (stereo unspecified) [TROLOX] here?
Answer: 1 equiv

Question: And the IC50 [13]?
Answer: 20.1 µM

Source: ChEMBL document CHEMBL4765448, “Multiple biological active 4-aminopyrazoles containing trifluoromethyl and their 4-nitroso-precursors: Synthesis and evaluation” (Eur J Med Chem, 2020)
